Reference: ChEMBL document CHEMBL1129956, “4-substituted-3-phenylquinolin-2(1H)-ones: acidic and nonacidic glycine site N-methyl-D-aspartate antagonists with in vivo activity” (J Med Chem, 1997)
Calls of active or inactive are those of the source. The rule behind the calls is not given here.

What was measured:
Mus musculus [1] = assay: Evaluated in vivo for their ability to protect against audiogenic seizure in DBA/2 mice when administered 20 mg/kg ip 30 min prior to noise stimulation out of 8 mice tested; conditions: route intraperitoneal
[2] = biological target: Glutamate NMDA receptor (Rattus norvegicus) (UniProt P35439+Q00959+Q00960+Q00961+Q62645+Q8VHN2+Q9R1M7); assay: (§1) Evaluated to antagonize NMDA responses in a rat cortical slice preparations; format: functional
Method in brief: (§2)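 Rat cortical slice preparation; antagonist-induced rightward shift of the NMDA concentration–response curve used to calculate apparent Kb; values are the means of three determinations.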

Mus musculus [3] = assay: compound was evaluated in vivo for their ability to protect against audiogenic seizure in DBA/2 mice when administered 100 mg/kg ip 30 min prior to noise stimulation out of 8 mice tested; format: functional; conditions: route intraperitoneal
Method in brief: (§3)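 DBA/2 mice given compound intraperitoneally 30 min before noise stimulation, with protection from audiogenic seizure scored. Results are reported as an ED50 (mg/kg) or as number of mice protected per number tested at a single dose.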

Mus musculus [4] = assay: compound was evaluated in vivo for their ability to protect against audiogenic seizure in DBA/2 mice when dosed ip 30 min prior to noise stimulation and it is evaluated as ED50 value; format: functional
Method in brief: as §3

Mus musculus [5] = assay: compound was evaluated in vivo for their ability to protect against audiogenic seizure in DBA/2 mice when administered 20 mg/kg ip 30 min prior to noise stimulation out of 8 mice tested; format: functional; conditions: route intraperitoneal
Method in brief: as §3

[6] = biological target: Glutamate receptor ionotropic, NMDA 1 (Rattus norvegicus, UniProt P35439); assay: In vitro ability to displace [3H]L-689,560 binding to glycine site on the N-methyl-D-aspartate (NMDA) glutamate receptor 1 from rat cortical membranes
Method in brief: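 Glycine-site antagonist [3H]L-689,560 displaced from rat cortex/hippocampus membranes. IC50 (concentration inhibiting 50% of specific binding) taken from 5-point inhibition curves as the geometric mean of at least three experiments. A compound giving under 50% inhibition at 100 μM in two experiments is reported as >100 μM.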

Mus musculus [7] = assay: Compound was evaluated in vivo for their ability to protect against audiogenic seizure in DBA/2 mice when administered 20 mg/kg ip 30 min prior to noise stimulation out of 8 mice tested; format: functional; conditions: route intraperitoneal
Method in brief: as §3

[8] = biological target: Glutamate receptor ionotropic, NMDA 1 (Rattus norvegicus) (UniProt P35439); assay: as §1; format: functional
Method in brief: as §2

Mus musculus [9] = assay: Compound was evaluated in vivo for their ability to protect against audiogenic seizure in DBA/2 mice when dosed ip 30 min prior to noise stimulation and it is evaluated as ED50 value; format: functional
Method in brief: as §3

[10] = biological target: Glutamate receptor ionotropic, NMDA 1 (Rattus norvegicus) (UniProt P35439); assay: In vitro ability to displace [3H]L-689,560 binding to glycine site on the N-methyl-D-aspartate glutamate receptor 1 from rat cortical membranes at […]
Mus musculus [11] = assay: Compound was evaluated in vivo for their ability to protect against audiogenic seizure in DBA/2 mice when dosed ip 30 min prior to noise stimulation; format: functional
Method in brief: as §3

Mus musculus [12] = assay: In vivo ability to protect against audiogenic seizure in DBA/2 mice when administered 20 mg/kg ip 30 min prior to noise stimulation out of 8 mice tested; format: functional, organism-based; set-up: dose 20 mg/kg
Method in brief: as §3

Mus musculus [13] = assay: compound was evaluated in vivo for their ability to protect against audiogenic seizure in DBA/2 mice when administered 20 mg/kg ip 30 min prior to noise stimulation (expressed as no of mice protected/tested); 1/8; format: functional, organism-based; set-up: dose 20 mg/kg
Method in brief: as §3

[14] = biological target: Glutamate receptor ionotropic, NMDA 1 (Rattus norvegicus) (UniProt P35439); assay: In vitro ability to displace [3H]L-689,560 binding to glycine site on the N-methyl-D-aspartate glutamate receptor 1 from rat cortical membranes at 10 uM
Mus musculus [15] = assay: Evaluated in vivo for their ability to protect against audiogenic seizure in DBA/2 mice when administered 100 mg/kg ip 30 min prior to noise stimulation out of 8 mice tested; conditions: route intraperitoneal
Mus musculus [16] = assay: Compound was evaluated in vivo for their ability to protect against audiogenic seizure in DBA/2 mice when administered 20 mg/kg ip 30 min prior to noise stimulation out of 8 mice tested; conditions: route intraperitoneal
Mus musculus [17] = assay: compound was evaluated in vivo for their ability to protect against audiogenic seizure in DBA/2 mice when administered 50 mg/kg ip 30 min prior to noise stimulation out of 8 mice tested; format: functional; conditions: route intraperitoneal
Method in brief: as §3

Kb [2] [nM] | IC50 [6] [nM] | Compound | other results
– | 170 | O=C(O)CCc1c(-c2ccccc2)c(=O)[nH]c2cc(Cl)ccc12 | –
– | 580 | O=C(O)C(=O)Nc1c(-c2ccccc2)c(=O)[nH]c2cc(Cl)ccc12 | –
– | 3200 | CN(C)CCNc1c(-c2ccccc2)c(=O)[nH]c2cc(Cl)ccc12 | –
560 | – | O=C(O)COc1c(-c2cccc(Oc3ccccc3)c2)c(O)nc2cc(Cl)ccc12 | No. of mice protected (Mus musculus [1]): 0
3400 | 420 | Nc1c(-c2cccc(Oc3ccccc3)c2)c(O)nc2cc(Cl)ccc12 | No. of mice protected (Mus musculus [1]): 2
– | 780 | C/C(COc1c(-c2ccccc2)c(O)nc2cc(Cl)ccc12)=N\O | Kb [8]: 2800 nM; ED50 (Mus musculus [9]): 9.4 mg/kg
2900 | – | NC(=O)CCc1c(-c2ccccc2)c(O)nc2cc(Cl)ccc12 | No. of mice protected (Mus musculus [1]): 1
– | > 100000 | CNc1c(-c2ccccc2)c(=O)[nH]c2cc(Cl)ccc12 | –
– | 3500 | Cc1noc(CCc2c(-c3ccccc3)c(O)nc3cc(Cl)ccc23)n1 | No. of mice protected (Mus musculus [1]): 4
880 | – | O=c1[nH]c2cc(Cl)ccc2c(O)c1-c1ccccc1 | ED50 (Mus musculus [4]): 4.5 mg/kg
11600 | – | O=C(O)CC(=O)Nc1c(-c2ccccc2)c(O)nc2cc(Cl)ccc12 | No. of mice protected (Mus musculus [1]): 2
– | 14700 | CC(=O)Nc1c(-c2ccccc2)c(O)nc2cc(Cl)ccc12 | No. of mice protected (Mus musculus [12]): inactive
– | 1190 | O=c1[nH]c2cc(Cl)ccc2c(NS(=O)(=O)c2ccccc2)c1-c1ccccc1 | –
> 3000 | 2000 | Oc1nc2cc(Cl)ccc2c(NCc2ccccc2)c1-c1ccccc1 | No. of mice protected (Mus musculus [1]): 1
1250 | 110 | O=C(O)COc1c(-c2ccccc2)c(O)nc2cc(Cl)ccc12 | No. of mice protected (Mus musculus [1]): 3
– | 750 | N#CCCc1c(-c2ccccc2)c(=O)[nH]c2cc(Cl)ccc12 | –
– | 2700 | COC(=O)C(=O)Nc1c(-c2ccccc2)c(O)nc2cc(Cl)ccc12 | ED50 (Mus musculus [13]): inactive
– | 2800 | Oc1nc2cc(Cl)ccc2c(OCc2ccccn2)c1-c1ccccc1 | No. of mice protected (Mus musculus [7]): 1
– | > 100000 | O=C(Cc1ccccc1)Nc1c(-c2ccccc2)c(O)nc2cc(Cl)ccc12 | –
– | 190 | NC(=O)CCc1c(-c2ccccc2)c(=O)[nH]c2cc(Cl)ccc12 | –
– | 11600 | CN(C)C(=O)COc1c(-c2ccccc2)c(O)nc2cc(Cl)ccc12 | –
1400 | – | O=C(O)Cc1c(-c2ccccc2)c(O)nc2cc(Cl)ccc12 | No. of mice protected at 20 mg/kg (Mus musculus [5]): 0 mg/kg
1600 | – | Oc1nc2cc(Cl)ccc2c(CCc2nnn[nH]2)c1-c1ccccc1 | No. of mice protected (Mus musculus [15]): 0
– | 160 | O=C(O)Cc1c(-c2ccccc2)c(=O)[nH]c2cc(Cl)ccc12 | –
– | ~50000 | CO/N=C(\C)COc1c(-c2ccccc2)c(O)nc2cc(Cl)ccc12 | No. of mice protected (Mus musculus [16]): 0

Continued, compound first:

Compound | Kb [2] [nM] | IC50 [6] [nM] | other results
CN(C)CCNc1c(-c2ccccc2)c(O)nc2cc(Cl)ccc12 | 12000 | – | No. of mice protected (Mus musculus [1]): 0; No. of mice protected (Mus musculus [3]): 8
O=c1[nH]c2cc(Cl)ccc2c(O)c1-c1cccc(Oc2ccccc2)c1 | – | – | ED50 (Mus musculus [4]): 0.9 mg/kg
O=C(O)CCc1c(-c2ccccc2)c(O)nc2cc(Cl)ccc12 | 2200 | – | No. of mice protected (Mus musculus [5]): 1
O=C(NCc1ccccc1)c1c(-c2ccccc2)c(=O)[nH]c2cc(Cl)ccc12 | – | > 100000 | –
COC(=O)Cc1c(-c2ccccc2)c(=O)[nH]c2cc(Cl)ccc12 | – | 1100 | –
CN(C)CCOc1c(-c2ccccc2)c(O)nc2cc(Cl)ccc12 | – | 11000 | –
NC(=O)COc1c(-c2ccccc2)c(O)nc2cc(Cl)ccc12 | – | – | No. of mice protected (Mus musculus [7]): 0; Kb [8]: 3100 nM
NC(=O)COc1c(-c2ccccc2)c(=O)[nH]c2cc(Cl)ccc12 | – | 420 | –
O=c1[nH]c2cc(Cl)ccc2c(CCc2nn[nH]n2)c1-c1ccccc1 | – | 240 | –
N#CCCc1c(-c2ccccc2)c(O)nc2cc(Cl)ccc12 | > 10000 | – | No. of mice protected (Mus musculus [1]): 0
O=C(O)C(=O)Nc1c(-c2ccccc2)c(O)nc2cc(Cl)ccc12 | 4500 | – | No. of mice protected (Mus musculus [1]): 0
COC(=O)c1c(-c2ccccc2)c(O)nc2cc(Cl)ccc12 | – | – | inhibition [10]: 69%
Nc1c(-c2ccccc2)c(=O)[nH]c2cc(Cl)ccc12 | – | 6700 | –
Nc1c(-c2ccccc2)c(O)nc2cc(Cl)ccc12 | 10500 | – | –
CN(C)c1c(-c2ccccc2)c(=O)[nH]c2cc(Cl)ccc12 | – | > 100000 | –
COC(=O)CCc1c(-c2ccccc2)c(O)nc2cc(Cl)ccc12 | 4600 | 500 | No. of mice protected (Mus musculus [5]): 0
O=C(O)COc1c(-c2cccc(Oc3ccccc3)c2)c(=O)[nH]c2cc(Cl)ccc12 | – | 24 | –

Compound | Kb [2] [nM] | IC50 [6] [nM] | other results
CS(=O)(=O)Nc1c(-c2ccccc2)c(O)nc2cc(Cl)ccc12 | 2200 | 270 | No. of mice protected (Mus musculus [1]): 0
CCc1c(-c2ccccc2)c(O)nc2cc(Cl)ccc12 | – | > 100000 | –
O=S(=O)(Nc1c(-c2ccccc2)c(O)nc2cc(Cl)ccc12)c1ccccc1 | 2900 | – | No. of mice protected (Mus musculus [1]): 1
N#CCOc1c(-c2ccccc2)c(O)nc2cc(Cl)ccc12 | – | 320 | ED50 (Mus musculus [11]): 16.3 mg/kg; Kb [8]: 4700 nM
Oc1nc2cc(Cl)ccc2c(OCc2ccccc2)c1-c1ccccc1 | – | ~10000 | –
COC(=O)Cc1c(-c2ccccc2)c(O)nc2cc(Cl)ccc12 | 4000 | – | No. of mice protected (Mus musculus [1]): 1
O=C(O)CC(=O)Nc1c(-c2ccccc2)c(=O)[nH]c2cc(Cl)ccc12 | – | 1100 | –
CN(C)CCNC(=O)C(=O)Nc1c(-c2ccccc2)c(O)nc2cc(Cl)ccc12 | – | 25000 | No. of mice protected (Mus musculus [1]): 2
O=C(O)c1c(-c2ccccc2)c(=O)[nH]c2cc(Cl)ccc12 | – | 900 | –
CN(C)CCNC(=O)Cc1c(-c2ccccc2)c(O)nc2cc(Cl)ccc12 | – | – | No. of mice protected (Mus musculus [1]): 0; inhibition [14]: 29%
O=c1[nH]c2cc(Cl)ccc2cc1-c1ccccc1 | – | > 100000 | –
COc1c(-c2ccccc2)c(=O)[nH]c2cc(Cl)ccc12 | – | > 100000 | –
COC(=O)COc1c(-c2ccccc2)c(O)nc2cc(Cl)ccc12 | 960 | 3200 | No. of mice protected (Mus musculus [3]): 1
O=C(O)c1c(-c2ccccc2)c(O)nc2cc(Cl)ccc12 | – | – | No. of mice protected (Mus musculus [7]): 1; Kb [8]: 1300 nM
CN(C)CCCNc1c(-c2ccccc2)c(O)nc2cc(Cl)ccc12 | – | 4200 | No. of mice protected (Mus musculus [17]): 1; No. of mice protected (Mus musculus [3]): 6
CC(=O)COc1c(-c2ccccc2)c(O)nc2cc(Cl)ccc12 | – | 1700 | No. of mice protected (Mus musculus [7]): 5; Kb [8]: 11400 nM
